In ChEMBL document CHEMBL1132493, “Synthesis and in vitro evaluation of new 8-amino-1,4-benzoxazine derivatives as neuroprotective antioxidants” (J Med Chem, 1999):

Legend:
[1] = (§1) In vitro neurotoxicity (Maximum Tolerated concentration[MTC]) was measured by quantification of cellular lysis after measurement of LDH activity released from damaged cells; type: toxicity, cell-based; details: mouse, HT-22 cells; read-out: MTC
[2] = (§2) In vitro neurotoxicity (concentration producing 50% toxicity [TC50]) was measured by quantification of cellular lysis after measurement of LDH activity released from damaged cells; type: cell-based; details: mouse, HT-22 cells; read-out: TC50 (the source's name)
HT-22 [3] = assay: In vitro neuroprotective activity estimated through their protective effects against L-homocysteic acid(L-HCA) cytotoxicity) on murine HT-22 hippocampal cell cultures and compared to those of exifone. (MTT reduction assay); type: functional, Mus musculus
[4] = Ratio of MTC to PC50 in MTT reduction assay; Safety ratio; type: functional
In short: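 Safety index: MTC divided by PC50, both from MTT reduction in HT-22 cells. MTC comes from 48 h drug exposure alone; PC50 from protection against 48 h 2 mM L-HCA after 1 h pretreatment. Both estimated by linear regression.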

HT-22 [5] = assay: In vitro neurotoxicity (Maximum Tolerated concentration[MTC]) was measured by (MTT) reduction assay on murine HT-22 hippocampal cell cultures and compared to those of parent exifone; type: functional, Mus musculus
HT-22 [6] = assay: (§3) In vitro neurotoxicity (concentration producing 50% toxicity [TC50]) was measured by (MTT) reduction assay on murine HT-22 hippocampal cell cultures and compared to those of parent exifone,; type: functional; details: Mus musculus, read-out: TC50 (the source's name)
HT-22 [7] = assay: (§4) The concentration producing 50%protection (PC50) was obtained for lactate dehydrogenase (LDH) activity. In vitro neuroprotective activity estimated through their protective effects against L-homocysteic acid(L-HCA) cytotoxicity on murine HT-22 hip pocampal cell cultures and compared to those of exifone; type: functional, Mus musculus
[8] = Ratio of MTC to PC50 after measurement of LDH activity; Safety ratio; type: functional
In short: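 Safety index: MTC divided by PC50, both from LDH release in HT-22 cells. MTC comes from 48 h drug exposure alone; PC50 from 1 h antioxidant pretreatment followed by 48 h 2 mM L-HCA exposure. Both derived by linear regression.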

HT-22 [9] = assay: In vitro neuroprotective activity estimated through their protective effects against L-homocysteic acid(L-HCA) cytotoxicity) on murine HT-22 hippocampal cell cultures and compared to those of exifone(MTT reduction assay); type: functional, Mus musculus
HT-22 [10] = assay: as §4, with “measured by” for “obtained for”, “hippocampal” for “hip pocampal”; type: functional, Mus musculus
HT-22 [11] = assay: In vitro neurotoxicity (concentration producing 50% toxicity [TC50]) was measured by (MTT) reduction assay on murine HT-22 hippocampal cell cultures and compared to those of parent exifone; type: functional; details: Mus musculus, read-out: TC50 (the source's name)
HT-22 [12] = assay: as §2; type: functional; details: Mus musculus, read-out: TC50 (the source's name)
HT-22 [13] = assay: as §1; type: functional, Mus musculus
[14] = as §3; type: cell-based; details: mouse, HT-22 hippocampal cells; read-out: TC50 (the source's name)
HT-22 [15] = assay: In vitro neuroprotective activity estimated through their protective effects against L-homocysteic acid(L-HCA) cytotoxicity) on murine HT-22 hippocampal cell cultures and compared to those of exifone (MTT reduction assay); type: functional, Mus musculus

CC(C)CCNc1ccc(C(=O)c2ccccc2)c2c1OCC(c1ccccc1)(c1ccccc1)N2
MNTC [1]: > 250 µM

O=C(C1=CC=C(O)C2(O)OCC3(CCCC3)N=C12)c1ccccc1 (stereo not drawn)
CC50 [2]: > 250 µM | PC50 (HT-22 [3]): 47.4 µM | Ratio [4]: 1.1 | MTC (HT-22 [5]): 50 µM | CC50 (HT-22 [6]): 109 µM | PC50 (HT-22 [7]): 40.9 µM | Ratio [8]: 1.2 | MNTC [1]: 50 µM

O=C(c1ccccc1)c1ccc(NCCO)c2c1NC(CO)(CO)CO2
MNTC [1]: > 250 µM

O=C(c1ccccc1)c1ccc(NCc2ccccc2)c2c1NC1(CCCC1)CO2
PC50 (HT-22 [9]): 6.9 µM | CC50 [2]: > 250 µM | Ratio [4]: > 36 | PC50 (HT-22 [10]): 7.1 µM | MTC (HT-22 [5]): >250 µM | Ratio [8]: > 36 | CC50 (HT-22 [11]): > 250 µM | MNTC [1]: > 250 µM

CC(C)CNc1ccc(C(=O)c2ccccc2)c2c1OCC1(CCCC1)N2
PC50 (HT-22 [9]): >10 µM | CC50 [2]: > 250 µM | Ratio [4]: < 1 | PC50 (HT-22 [10]): >10 µM | MTC (HT-22 [5]): 10 µM | Ratio [8]: < 1 | CC50 (HT-22 [11]): > 250 µM | MNTC [1]: > 250 µM

O=C(c1ccccc1)c1ccc(O)c2c1NC(CO)CO2 (stereo not drawn)
MNTC [1]: 10 µM

CC(C)(C)C1COC2(O)C(O)=CC=C(C(=O)c3ccccc3)C2=N1 (stereo not drawn)
CC50 (HT-22 [12]): 38.1 µM | MTC (HT-22 [13]): 10 µM | PC50 (HT-22 [3]): 6.5 µM | Ratio [4]: 1.5 | CC50 [14]: 17.6 µM | MTC (HT-22 [5]): 10 µM | PC50 (HT-22 [7]): 5.8 µM | Ratio [8]: 1.7

CC(C)(C)C1COc2c(NCc3ccccc3)ccc(C(=O)c3ccccc3)c2N1 (stereo not drawn)
MNTC [1]: > 250 µM

CC(C)CCNc1ccc(C(=O)c2ccccc2)c2c1OCC(C)(C)N2
MNTC [1]: 10 µM

O=C(c1ccccc1)c1ccc(NCc2ccccc2)c2c1NC(c1ccccc1)(c1ccccc1)CO2
MNTC [1]: > 250 µM

CC(C)(C)C1COc2c(NCCc3ccccc3)ccc(C(=O)c3ccccc3)c2N1 (stereo not drawn)
PC50 (HT-22 [9]): 8.8 µM | CC50 [2]: > 250 µM | Ratio [4]: 11 | MTC (HT-22 [5]): 100 µM | PC50 (HT-22 [7]): 8.9 µM | Ratio [8]: 28 | CC50 (HT-22 [11]): > 250 µM | MNTC [1]: 250 µM

CC1(C)COc2c(NCc3ccccc3)ccc(C(=O)c3ccccc3)c2N1
MNTC [1]: > 250 µM

CC(C)(C)C1COc2c(O)ccc(C(=O)c3ccccc3)c2N1 (stereo not drawn)
MNTC [1]: 5 µM

CC1(C)COc2c(NCCO)ccc(C(=O)c3ccccc3)c2N1
MNTC [1]: 100 µM

CC1(CO)COc2c(NCCO)ccc(C(=O)c3ccccc3)c2N1 (stereo not drawn)
MNTC [1]: > 250 µM

CC1(C)COc2c(NC(CO)CO)ccc(C(=O)c3ccccc3)c2N1
MNTC [1]: > 250 µM

CC(C)CCNc1ccc(C(=O)c2ccccc2)c2c1OCC(C(C)(C)C)N2 (stereo not drawn)
MNTC [1]: 10 µM

O=C(c1ccccc1)c1ccc(NC(CO)CO)c2c1NC(CO)CO2 (stereo not drawn)
MNTC [1]: > 250 µM

O=C(C1=CC=C(O)C2(O)OCC(CO)N=C12)c1ccccc1 (stereo not drawn)
MNTC [1]: 25 µM

O=C(c1ccccc1)c1ccc(O)c2c1NC1(CCCC1)CO2
CC50 [2]: 36.4 µM | Ratio [4]: 1 | PC50 (HT-22 [15]): 25 µM | PC50 (HT-22 [10]): 18.4 µM | MTC (HT-22 [5]): 25 µM | Ratio [8]: 1.4 | CC50 (HT-22 [11]): 37.5 µM | MNTC [1]: 25 µM

CC1(CO)COc2c(NC(CO)CO)ccc(C(=O)c3ccccc3)c2N1 (stereo not drawn)
MNTC [1]: > 250 µM
